These results are taken from ChEMBL document CHEMBL3286139, “Synthesis of α, β-unsaturated carbonyl based compounds as acetylcholinesterase and butyrylcholinesterase inhibitors: characterization, molecular modeling, QSAR studies and effect against amyloid β-induced cytotoxicity” (Eur J Med Chem, 2014).

A word on the IC50: it is the concentration that gives 50% inhibition.

Calls of active or inactive are those of the source. No cut-off for these calls is given here.

Series [1] deals with Radical scavenging activity. The experiment in a line: Antioxidant activity assessed as DPPH free radical scavenging activity. Format: functional. For orientation: Loss of DPPH colour is used to gauge radical scavenging.
Series [2] is described as follows: Cytotoxicity against rat PC12 cells at 0.01 to 100 uM after 24 hrs by MTT assay. It counts as cell-based. Conditions: pc-12, 24 h. The method in brief:
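PC12 cells kept in RPMI-1640 with 10% heat-inactivated FBS and 1% penicillin-streptomycin at 37°C, 5% CO2. Seeded 1×10^4 cells/well, exposed to compound (0.01-100 μM) for 24 h. MTT (2.0 mg/ml) added for 4 h at 37°C, formazan dissolved in DMSO, read at 570/630 nm. Viability given as percent of control cultures.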

A further series relates to PC-12. The experiment in a line: Neuroprotective activity against amyloid beta (1 to 42)-induced cytotoxicity in rat PC12 cells at 0.01 to 100 uM pretreated for 24 hrs followed by addition of 25 uM amyloid beta (1 to 42) by MTT assay. Format: functional, cell-based. The method in brief: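 PC12 cells (RPMI-1640, 10% heat-inactivated FBS, 37°C, 5% CO2) pre-incubated with compound (0.01-100 μM) in serum-free medium for 24 h, then given 25 µM Aβ1-42. Untreated control lacked Aβ. Selegiline served as positive control. MTT 2.0 mg/ml for 4 h at 37°C, DMSO solubilization, 570/630 nm read. Mean percent viable cells versus untreated, mean ± SE, n=5.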

Series [3] is described as follows: Neuroprotective activity against amyloid beta (1 to 42)-induced cytotoxicity in rat PC12 cells at 100 uM pretreated for 24 hrs followed by addition of 25 uM amyloid beta (1 to 42) by MTT assay. Format: functional, PC-12. In outline: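 PC12 cells in RPMI-1640/10% heat-inactivated FBS, 37°C, 5% CO2, seeded 1×10^4 cells/well. Compound pre-incubation 24 h in serum-free medium, then 25 µM Aβ1-42 added; selegiline as positive control. MTT 2.0 mg/ml, 4 h at 37°C, formazan dissolved in DMSO, read 570/630 nm. Viability as % of untreated cells, mean ± SE, n=5.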

On to `O=C(/C=C/c1ccc(N2CCCC2)cc1)C1CCc2ccccc2C1=O` (configuration not stated), for which the concentration for half-maximal inhibition (IC50) in series [1] is 27.9 µM. The Activity entry in series [2] is “Non-toxic”. In addition, the outcome in the series on PC-12 was inactive.

Turning to `CCOC(OCC)c1ccc(/C=C2\COC/C(=C\c3ccc(C(OCC)OCC)cc3)C2=O)cc1`, the IC50 in series [1] is 29.3 µM. Moreover, the Activity entry in series [2] was “Non-toxic”. For the same molecule, the outcome in the series on PC-12 was inactive.

Consider `O=C1/C(=C/c2ccc(N3CCCC3)cc2)Cc2ccccc21`, for which the concentration for half-maximal inhibition (IC50) in series [1] is over 50 µM. In addition, in series [2], the Activity result is on record as “Non-toxic”. The outcome in the series on PC-12 was inactive.

As to `CCOC(OCC)c1ccc(/C=C/C(=O)/C=C/c2ccc(C(OCC)OCC)cc2)cc1`, the IC50 in series [1] was over 50 µM. For the same molecule, the Activity entry in series [2] is “Non-toxic”. Moreover, the outcome in the series on PC-12 was inactive.

For the molecule `O=C1/C(=C\c2ccc(N3CCCC3)cc2)CCC/C1=C\c1ccc(N2CCCC2)cc1`, the IC50 in series [1] came out at 31.3 µM. Further, in series [2], the Activity result is on record as “Non-toxic”. In addition, the outcome with PC-12 was inactive.

On to `CN(C)c1ccc(/C=C2\CC/C(=C\c3ccc(N(C)C)cc3[N+](=O)[O-])C2=O)c([N+](=O)[O-])c1`, for which the IC50 in series [1] is 47.8 µM. For the same molecule, in series [2], the Activity result was “Non-toxic”. Moreover, the outcome with PC-12 was Active.

Regarding `O=C1/C(=C\c2ccc(N3CCCC3)cc2)CN(Cc2ccccc2)C/C1=C\c1ccc(N2CCCC2)cc1`, the half-maximal inhibitory concentration (IC50) in series [1] was over 50 µM. Further, the Activity result in series [2] was “Non-toxic”. Further, the result in the series on PC-12 was inactive.

On to `CN(C)c1ccc(/C=C2/CCC/C(=C\c3ccc(N(C)C)cc3[N+](=O)[O-])C2=O)c([N+](=O)[O-])c1`, for which the IC50 in series [1] was found to be 32.5 µM. Besides, in series [2], the Activity result is given as “Non-toxic”. Besides, in the series on PC-12, the outcome was Active.

`CCOC(OCC)c1ccc(/C=C2\CN(Cc3ccccc3)C/C(=C\c3ccc(C(OCC)OCC)cc3)C2=O)cc1`: the IC50 in series [1] came out at 28.2 µM. Besides, the Activity result in series [2] was “Non-toxic”. The result with PC-12 was inactive.

Take `CCOC(OCC)c1ccc(/C=C2\CN(C)C/C(=C\c3ccc(C(OCC)OCC)cc3)C2=O)cc1`: the IC50 in series [1] worked out at 20.4 µM. In addition, the Activity result was “Non-toxic” in series [2] and “<=87%” in series [3]. The outcome in the series on PC-12 was Active.

For the molecule `O=C1/C(=C/c2ccc(N3CCCC3)cc2)CCc2ccccc21`, in series [1], the IC50 worked out at 29.2 µM. Also, the Activity result in series [2] was “Non-toxic”. In the series on PC-12, the outcome was inactive.

In the case of `O=C(/C=C/c1ccc(N2CCCC2)cc1)/C=C/c1ccc(N2CCCC2)cc1`, the IC50 in series [1] is over 50 µM. Besides, in series [2], the Activity result was “Non-toxic”. Besides, the result in the series with PC-12 was inactive.

As for `CCOC(OCC)c1ccc(/C=C2\CCc3ccccc3C2=O)cc1`, the 50% inhibitory concentration (IC50) in series [1] is 39.5 µM. In addition, in series [2], the Activity result is given as “Non-toxic”. Moreover, the outcome with PC-12 was inactive.

As for `CN(C)c1ccc(/C=C2/CNC/C(=C\c3ccc(N(C)C)cc3[N+](=O)[O-])C2=O)c([N+](=O)[O-])c1`, the concentration for half-maximal inhibition (IC50) in series [1] was found to be 25.7 µM. Further, the values for the Activity entry in series [2] and in series [3] were “Non-toxic” and “<=87%”, respectively. The result with PC-12 was Active.

Regarding `CN(C)c1ccc(/C=C2/CN(Cc3ccccc3)C/C(=C\c3ccc(N(C)C)cc3[N+](=O)[O-])C2=O)c([N+](=O)[O-])c1`, the IC50 in series [1] was over 50 µM. Also, the Activity result in series [2] is “Non-toxic”. For the same molecule, the result in the series with PC-12 was Active.

Take `C#CCN(C)[C@H](C)Cc1ccccc1`: in the series on PC-12, the result was Active.

`CCOC(OCC)c1ccc(/C=C2\CCC/C(=C\c3ccc(C(OCC)OCC)cc3)C2=O)cc1`: the concentration for half-maximal inhibition (IC50) in series [1] turned out to be 20.1 µM. The Activity entry in series [2] is “Non-toxic”; in series [3] it was “<=87%”. The outcome in the series on PC-12 was Active.

Regarding `CN1C/C(=C/c2ccc(N3CCCC3)cc2)C(=O)/C(=C/c2ccc(N3CCCC3)cc2)C1`, the IC50 in series [1] is 43.3 µM. Further, the Activity entry in series [2] is recorded as “Non-toxic”. Moreover, the result in the series with PC-12 was inactive.

As for `O=C1/C(=C/c2ccc(N3CCCC3)cc2)CC/C1=C\c1ccc(N2CCCC2)cc1`, the IC50 in series [1] is over 50 µM. Besides, the Activity entry in series [2] is given as “Non-toxic”. In the series on PC-12, the result was inactive.

`CN(C)c1ccc(/C=C2\Cc3ccccc3C2=O)c([N+](=O)[O-])c1`: in series [1], the IC50 was over 50 µM. In series [2], the Activity result is “Non-toxic”. For the same molecule, the outcome in the series on PC-12 was Active.

For `O=C1/C(=C\c2ccc(N3CCCC3)cc2)CNC/C1=C\c1ccc(N2CCCC2)cc1`, the half-inhibitory concentration (IC50) in series [1] came to 26.9 µM. Besides, the Activity result in series [2] was “Non-toxic”. Further, the outcome with PC-12 was inactive.

Turning to `CCOC(OCC)c1ccc(/C=C2\CNC/C(=C\c3ccc(C(OCC)OCC)cc3)C2=O)cc1`, the IC50 in series [1] worked out at 19.3 µM. Moreover, the Activity result is listed as “Non-toxic” in series [2] and “<=87%” in series [3]. For the same molecule, the outcome in the series on PC-12 was Active.

In the case of `CN1C/C(=C/c2ccc(N(C)C)cc2[N+](=O)[O-])C(=O)/C(=C/c2ccc(N(C)C)cc2[N+](=O)[O-])C1`, the 50% inhibitory concentration (IC50) in series [1] was 18.4 µM. Moreover, the results for the Activity result in series [2] and in series [3] were “Non-toxic” and “<=87%”, respectively. The outcome in the series with PC-12 was Active.

`CN(C)c1ccc(/C=C2/COC/C(=C\c3ccc(N(C)C)cc3[N+](=O)[O-])C2=O)c([N+](=O)[O-])c1`: the IC50 in series [1] was determined as 29.2 µM. The Activity entry in series [2] is recorded as “Non-toxic”. In addition, the result with PC-12 was Active.

Regarding `CN(C)c1ccc(/C=C2\CCc3ccccc3C2=O)c([N+](=O)[O-])c1`, the IC50 in series [1] turned out to be 23 µM. Also, the Activity entry in series [2] is recorded as “Non-toxic”; in series [3] it was “<=87%”. The outcome with PC-12 was Active.

Consider `CN(C)c1ccc(/C=C/C(=O)C2CCc3ccccc3C2=O)c([N+](=O)[O-])c1` (configuration not stated), for which, in series [1], the IC50 was determined as 49.1 µM. For the same molecule, the Activity entry in series [2] is “Non-toxic”. In the series with PC-12, the outcome was Active.

`CN(C)c1ccc(/C=C/C(=O)/C=C/c2ccc(N(C)C)cc2[N+](=O)[O-])c([N+](=O)[O-])c1`: the half-inhibitory concentration (IC50) in series [1] was over 50 µM. For the same molecule, in series [2], the Activity entry is given as “Non-toxic”. In the series on PC-12, the outcome was Active.

As to `CCOC(OCC)c1ccc(/C=C2\CC/C(=C\c3ccc(C(OCC)OCC)cc3)C2=O)cc1`, in series [2], the Activity result is on record as “Non-toxic”. Moreover, the result with PC-12 was inactive.

With `CCOC(OCC)c1ccc(/C=C/C(=O)C2CCc3ccccc3C2=O)cc1` (configuration not stated), the IC50 in series [1] is over 50 µM. The Activity entry in series [2] is recorded as “Non-toxic”. Also, the result with PC-12 was inactive.

`CCOC(OCC)c1ccc(/C=C2\Cc3ccccc3C2=O)cc1`: the concentration for half-maximal inhibition (IC50) in series [1] was found to be 37.2 µM. For the same molecule, the Activity entry in series [2] was “Non-toxic”. In addition, in the series on PC-12, the result was inactive.

Consider `O=C1O[C@H]([C@@H](O)CO)C(O)=C1O` [ASCORBIC ACID], for which the IC50 in series [1] is 19.4 µM.

On to `O=C1/C(=C\c2ccc(N3CCCC3)cc2)COC/C1=C\c1ccc(N2CCCC2)cc1`, for which the half-inhibitory concentration (IC50) in series [1] was over 50 µM. Further, the Activity result in series [2] is “Non-toxic”. The result in the series with PC-12 was inactive.
